In ChEMBL document CHEMBL1944602, “Synthesis and biological characterisation of sirtuin inhibitors based on the tenovins” (Bioorg Med Chem, 2012):
≈ marks a conversion by molar mass, not a printed value. Calls of active or inactive are those of the source. No cut-off for these calls is given here.

Tests used:
[1] = Solubility of the compound in water by UV spectrophotometry; assay type: physicochemical
Outline: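 Extinction coefficient from absorbance at 273 nm of a 7-point 2-fold dilution series in acetonitrile; DMSO used first where needed. Coefficient taken from the slope of absorbance against molar concentration. Used to find the actual concentration of a nominal 100 µM aqueous solution made from 40 mM DMSO stock.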

[2] = biological target: T1, NAD-dependent protein deacetylase sirtuin-2 (Homo sapiens, UniProt Q8IXJ6); experiment: Inhibition of recombinant human SitT2 by Fluor de Lys fluorescence assay
T1 sequence (Q8IXJ6 whole entry): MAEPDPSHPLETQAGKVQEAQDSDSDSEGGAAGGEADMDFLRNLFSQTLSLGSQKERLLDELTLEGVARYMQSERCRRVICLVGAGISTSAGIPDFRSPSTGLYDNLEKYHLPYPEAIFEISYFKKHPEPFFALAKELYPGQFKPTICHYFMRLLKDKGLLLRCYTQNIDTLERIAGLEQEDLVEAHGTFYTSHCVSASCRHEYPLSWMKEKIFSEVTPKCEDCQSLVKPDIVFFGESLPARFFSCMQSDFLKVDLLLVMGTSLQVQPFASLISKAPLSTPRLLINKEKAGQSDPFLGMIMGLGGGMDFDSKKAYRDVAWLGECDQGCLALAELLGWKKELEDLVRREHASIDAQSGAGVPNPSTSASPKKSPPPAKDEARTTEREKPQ

[3] = biological target: T2, NAD-dependent protein deacetylase sirtuin-1 (Homo sapiens) (UniProt Q96EB6); experiment: Inhibition of recombinant human SitT1 at 60 uM by Fluor de Lys fluorescence assay
T2 sequence (whole entry): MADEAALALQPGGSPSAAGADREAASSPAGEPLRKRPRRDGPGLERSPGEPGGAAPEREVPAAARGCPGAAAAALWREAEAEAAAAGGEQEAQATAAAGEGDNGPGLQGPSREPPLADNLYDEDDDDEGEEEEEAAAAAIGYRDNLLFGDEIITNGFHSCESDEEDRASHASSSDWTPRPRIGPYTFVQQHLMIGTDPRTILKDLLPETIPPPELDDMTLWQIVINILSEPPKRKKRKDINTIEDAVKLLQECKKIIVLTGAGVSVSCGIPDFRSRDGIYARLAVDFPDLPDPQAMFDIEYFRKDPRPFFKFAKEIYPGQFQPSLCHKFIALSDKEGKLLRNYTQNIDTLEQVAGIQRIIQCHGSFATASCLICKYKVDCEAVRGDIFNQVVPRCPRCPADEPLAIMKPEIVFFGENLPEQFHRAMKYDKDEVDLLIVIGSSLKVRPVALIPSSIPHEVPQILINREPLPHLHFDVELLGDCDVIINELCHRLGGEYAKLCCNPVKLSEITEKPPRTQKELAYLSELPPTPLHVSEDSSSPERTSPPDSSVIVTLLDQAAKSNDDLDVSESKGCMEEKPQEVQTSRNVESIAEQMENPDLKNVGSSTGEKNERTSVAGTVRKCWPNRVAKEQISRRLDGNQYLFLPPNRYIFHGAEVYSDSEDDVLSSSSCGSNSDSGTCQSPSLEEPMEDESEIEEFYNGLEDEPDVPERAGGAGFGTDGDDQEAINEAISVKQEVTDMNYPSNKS
Outline: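 Human recombinant SirT1 deacetylation measured with the Fluor de Lys fluorescence kit at a fixed 60 µM inhibitor. Tested on two separate occasions; percent inhibition reported as a mean weighted to the standard error.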

[4] = biological target: T2, NAD-dependent protein deacetylase sirtuin-1 (Homo sapiens); experiment: Inhibition of SirT1 assessed as increase in p53 expression in human MCF7 cells at 10 uM after 6 hrs by Western blotting; assay type: cell-based
Outline: (§1)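 MCF-7 cells grown in DMEM with 10% FCS and gentamycin, seeded at 2 × 10⁵ per well on collagen-coated plates and incubated 42 h at 37 °C in 5% CO2. Compound in DMSO was added for 6 h. Lysis in LDS buffer, protein equalised by BCA, 4–12% bis-tris SDS-PAGE, PVDF blot. Total p53 detected with DO.1, PCNA as loading control, ECL detection. Scored semi-quantitatively against untreated level.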

[5] = biological target: T2, NAD-dependent protein deacetylase sirtuin-1 (Homo sapiens); experiment: Inhibition of SirT1 assessed as increase in p53 expression in human MCF7 cells at 5 uM after 6 hrs by Western blotting; assay type: cell-based; outline: as §1
[6] = biological target: T2, NAD-dependent protein deacetylase sirtuin-1 (Homo sapiens); experiment: Inhibition of SirT1 assessed as increase in p53 expression in human MCF7 cells at 2 uM after 6 hrs by Western blotting; assay type: cell-based; outline: as §1
[7] = biological target: T2, NAD-dependent protein deacetylase sirtuin-1 (Homo sapiens); experiment: Inhibition of SirT1 in human ARN8 cells assessed as p53 activation at 20 uM by beta-galactosidase reporter gene assay relative to control; assay type: cell-based
Outline: (§2)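 p53-dependent transcription measured with a beta-galactosidase reporter in ARN8 cells, run in triplicate. Read-out is the ratio of signal in treated cells to DMSO-control cells, given to 2 significant figures; a positive or negative activity call is also recorded.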

[8] = biological target: T2, NAD-dependent protein deacetylase sirtuin-1 (Homo sapiens); experiment: Inhibition of SirT1 in human ARN8 cells assessed as p53 activation at 10 uM by beta-galactosidase reporter gene assay relative to control; assay type: cell-based; outline: as §2
[9] = biological target: T2, NAD-dependent protein deacetylase sirtuin-1 (Homo sapiens); experiment: Inhibition of SirT1 in human ARN8 cells assessed as p53 activation at 5 uM by beta-galactosidase reporter gene assay relative to control; assay type: cell-based; outline: as §2
[10] = biological target: T2, NAD-dependent protein deacetylase sirtuin-1 (Homo sapiens); experiment: Inhibition of SirT1 in human ARN8 cells assessed as p53 activation at 10 uM by beta-galactosidase reporter gene assay; assay type: cell-based; outline: as §2
[11] = biological target: T2, NAD-dependent protein deacetylase sirtuin-1 (Homo sapiens); experiment: Inhibition of SirT1 in human ARN8 cells assessed as p53 activation at 5 uM by beta-galactosidase reporter gene assay; assay type: cell-based; outline: as §2
[12] = biological target: T3, NAD-dependent protein deacetylase sirtuin-1 (Homo sapiens, UniProt Q96EB6); experiment: Inhibition of recombinant human SitT1 by Fluor de Lys fluorescence assay
T3 sequence (Q96EB6 whole entry): T2 sequence (whole entry)

[13] = biological target: T2, NAD-dependent protein deacetylase sirtuin-1 (Homo sapiens); experiment: Inhibition of SirT1 in human ARN8 cells assessed as p53 activation at 20 uM by beta-galactosidase reporter gene assay; assay type: cell-based; outline: as §2

| SMILES | solubility [1] [µg/mL] | IC50 [2] [µM] | inhibition [3] [%] | inhibition [4] | inhibition [5] | inhibition [6] | fold change (FC) [7] | fold change (FC) [8] | fold change (FC) [9] | inhibition [10] | inhibition [11] | IC50 [12] [µM] | inhibition [13] |
| --- | --- | --- | --- | --- | --- | --- | --- | --- | --- | --- | --- | --- | --- |
| CN(C)CCCCCC(=O)Nc1ccc(NC(=S)NC(=O)c2ccc(C(C)(C)C)cc2)cc1.Cl | > 0.97 | 21.3 | 96.2 | Active | Active | Active | – | – | – | – | – | – | – |
| CCCCCc1ccc(C(=O)NC(=S)Nc2ccc(NC(=O)CCCCN(C)C)cc2)cc1 | – | 5.6 | 73.2 | – | – | – | 1.2 | 1.1 | 1.1 | inactive | inactive | 36.7 | – |
| CN(C)CCCCC(=O)Nc1ccc(NC(=S)NC(=O)c2ccccc2)cc1 | – | > 90 | 3.5 | – | – | – | 0.92 | 0.97 | 1.1 | inactive | inactive | > 90 | inactive |
| CN(C)CCCCC(=O)Nc1ccc(NC(=S)NC(=O)c2ccc(Cl)cc2)cc1 | – | > 90 | 53.4 | – | – | – | 1.01 | 1.2 | 1.1 | inactive | inactive | > 90 | inactive |
| CN(C)CCCCC(=O)Nc1ccc(NC(=S)NC(=O)c2cccc(Br)c2)cc1 | – | – | 70.5 | – | – | – | 1.2 | 1.2 | 1.1 | inactive | inactive | – | – |
| CCCc1ccc(C(=O)NC(=S)Nc2ccc(NC(=O)CCCCN(C)C)cc2)cc1 | – | 7.85 | 50.9 | – | – | – | 2.4 | 1.5 | 1 | Active | inactive | 60.2 | Active |
| COc1cccc(C(=O)NC(=S)Nc2ccc(NC(=O)CCCCN(C)C)cc2)c1 | – | – | 25.3 | – | – | – | 1.2 | 1.1 | 1.1 | inactive | inactive | – | inactive |
| CN(C)CCCCC(=O)Nc1ccc(NC(=S)NC(=O)c2ccc(Br)cc2)cc1 | – | 55 | 13.5 | – | – | – | 1.01 | 1.1 | 1 | inactive | inactive | > 90 | inactive |
| CC(=O)Nc1ccc(NC(=S)NC(=O)c2ccc(C(C)(C)C)cc2)cc1 | 0.12 (≈ 0.325 µM) | – | – | Active | Active | Active | – | – | – | – | – | – | – |
| CN(C)CCCCNC(=O)c1ccc(NC(=S)NC(=O)c2ccc(C(C)(C)C)cc2)cc1 | – | 12.4 | 72.5 | – | – | – | 5.5 | 3.9 | – | Active | – | 17.9 | Active |
| Cc1cccc(C(=O)NC(=S)Nc2ccc(NC(=O)CCCCN(C)C)cc2)c1 | – | > 90 | 5.2 | – | – | – | 0.89 | 0.89 | 0.94 | inactive | inactive | > 90 | inactive |
| CN(C)CCCCC(=O)Nc1ccc(NC(=O)NC(=O)c2ccc(C(C)(C)C)cc2)cc1 | – | 88.4 | 93.6 | – | – | – | 6.5 | 7.3 | 6.9 | Active | Active | 21.7 | Active |
| CN(C)CCCCC(=O)Nc1ccc(NC(=S)NC(=O)c2ccccc2Cl)cc1 | – | > 90 | 29.3 | – | – | – | 1.2 | 1.1 | 1.2 | inactive | inactive | > 90 | inactive |
| CN(C)CCCCC(=O)Nc1ccc(NC(=S)NC(=O)c2ccc(Cl)c(Cl)c2)cc1 | – | – | 8.1 | – | – | – | 0.97 | 1.1 | 1.04 | inactive | inactive | – | inactive |
| CN(C)CCCCCCCC(=O)Nc1ccc(NC(=S)NC(=O)c2ccc(C(C)(C)C)cc2)cc1.Cl | > 1.01 | 41.7 | 70.9 | Active | Active | Active | – | – | – | – | – | – | – |
| COc1ccc(C(=O)NC(=S)Nc2ccc(NC(=O)CCCCN(C)C)cc2)cc1 | – | 50.6 | 48.5 | – | – | – | 1.12 | 1.1 | 1 | inactive | inactive | > 90 | inactive |
| CC(C)c1ccc(C(=O)NC(=S)Nc2ccc(NC(=O)CCCCN(C)C)cc2)cc1 | – | 5.71 | 52.9 | – | – | – | 12 | 11.1 | 8.7 | Active | Active | 42.7 | Active |
| CN(C)CCCCC(=O)Nc1ccc(NC(=S)NC(=O)c2ccc(C(C)(C)C)c(Br)c2)cc1 | – | – | 93.5 | – | – | – | 1.4 | 1.1 | 1.1 | inactive | inactive | – | Active |
| Cc1ccc(C(=O)NC(=S)Nc2ccc(NC(=O)CCCCN(C)C)cc2)cc1 | – | > 90 | 47.3 | – | – | – | 1.1 | 1.1 | 1.2 | inactive | inactive | > 90 | inactive |
| CN(C)CCCCC(=O)Nc1ccc(N(C)C(=S)NC(=O)c2ccc(C(C)(C)C)cc2)cc1 | – | – | 6.6 | inactive | inactive | inactive | – | – | – | – | – | – | – |
| Cc1ccccc1C(=O)NC(=S)Nc1ccc(NC(=O)CCCCN(C)C)cc1 | – | 42.5 | 9.9 | – | – | – | 0.84 | 0.98 | 0.99 | inactive | inactive | > 90 | inactive |
| CN(C)CCCCC(=O)Nc1ccc(NC(=S)NC(=O)c2cccc(Cl)c2)cc1 | – | – | 29.2 | – | – | – | 1 | 1.1 | 1.1 | inactive | inactive | – | inactive |
